Screening data from PubChem BioAssay.
The list is not random: actives were taken first. Their share in the collection is about 29%.
CYP2C19 inhib = blockers of cytochrome P450 2C19 activity – biochemical, luminescence, ADME assay, primary screen; P33261; CYP2C19 Supersomes, luciferin-H EGE luminescence, 30 min; inhibition, % at 5 µM; actives 21% (n = 96,000); AID 778, 2007;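 active = CYP2C19 inhibition above a set limit at 5 µM in the primary screen, cut at about 50% in these data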;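 also: plate controls were negative control wells for no effect and 2.5 mM tranylcypromine positive control for full effect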
E coli WT exp = growth inhibitors of wild-type E. coli, primary screen, strain BW25113, expanded library, OD600; OD600 absorbance; growth inhibition, % at 100 µM; actives 0.15% (n = 98,000); AID 710, 2007;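 active = growth inhibition above about 50% at one test dose, limit read from the data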;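 also: growth measured after 20 h incubation at 37 °C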
CYP2C9 activ = human CYP2C9 activators, primary screen, biochemical, luminescence | Cytochrome P450 2C9 (Homo sapiens), P11712 | recombinant CYP2C9, luciferin-H conversion; stronger effect = higher value; factor 1 = untreated enzyme, 0 = blocked | activation factor at 5 µM | actives 1.4% (n = 96,000) | AID 1024, 2008;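 active = activation factor of 2 or more for CYP2C9 at a 5 µM dose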;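 also: 0 = sulfaphenazole-blocked wells and 1 = vehicle-only wells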
Target sequence (P11712 whole entry, looked up): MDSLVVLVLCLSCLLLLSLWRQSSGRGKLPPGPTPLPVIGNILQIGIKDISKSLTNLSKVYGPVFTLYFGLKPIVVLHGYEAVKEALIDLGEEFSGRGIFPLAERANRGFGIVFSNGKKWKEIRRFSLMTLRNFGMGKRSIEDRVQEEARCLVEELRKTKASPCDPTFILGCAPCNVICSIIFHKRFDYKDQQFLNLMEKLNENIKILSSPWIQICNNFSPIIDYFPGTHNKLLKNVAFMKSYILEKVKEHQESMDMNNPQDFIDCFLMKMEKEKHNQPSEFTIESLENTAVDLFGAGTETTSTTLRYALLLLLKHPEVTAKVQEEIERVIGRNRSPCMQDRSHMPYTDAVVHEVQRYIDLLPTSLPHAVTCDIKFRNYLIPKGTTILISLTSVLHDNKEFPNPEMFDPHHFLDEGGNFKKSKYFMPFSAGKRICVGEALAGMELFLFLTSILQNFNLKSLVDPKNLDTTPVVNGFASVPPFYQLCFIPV
CYP2C9 inh = blockers of cytochrome P450 2C9 activity – biochemical, luminescence, ADME assay, primary screen. inhibition, % at 5 µM. CYP2C9 Supersomes, luciferin-H conversion. actives 20% (n = 96,000). P11712;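 active = blocking of liver enzyme CYP2C9 beyond about 50% at 5 µM, limit read from the data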
CYP2C19 act = human CYP2C19 activators, primary screen, biochemical, luminescence; Cytochrome P450 2C19 (Homo sapiens), P33261; AID 1025, 2008; recombinant CYP2C19, luciferin-H EGE luminescence; stronger effect = higher value; 0 = fully inhibited enzyme, 1 = untreated enzyme; activation factor at 5 µM; 96,000 tested, under 10 active;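 active = activation factor of at least 2 at 5 µM in the primary screen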;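 also: 0 = wells with 2.5 mM tranylcypromine and 1 = vehicle-only wells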
tolC growth inh = growth inhibitors of E. coli tolC mutant, primary screen, strain BW25113 ΔtolC::kan, 384-well | OD615 | growth inhibition, % at 10 µM (by protocol) | actives 2.2% (n = 65,000) | AID 573, 2007;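 active = growth inhibition at or above a cutoff equal to the mean over every tested compound plus 3 SD, cut at about 60% in these data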;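 also: growth measured after 20 h incubation at 37 °C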
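Material: E. coli BW25113 ΔtolC::kan, tolC deletion mutant strain. Measure: percent growth inhibition. Schedule: 37 °C, 20 h exposure. Doses: single-point testing at 10 µM. Signal: A615 absorbance measurement. Buffer or medium: kanamycin-containing LB broth (50 µg/mL).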
Starred values were filed as active, the others as inactive; . = not tested or not shown.

SMILES	CYP2C19 inhib	E coli WT exp	CYP2C9 activ	CYP2C9 inh	CYP2C19 act	tolC growth inh
COc1ccccc1C(=O)Nc1cccc(-c2cn3ccsc3n2)c1	13	-5	0.7	29	0.9	25
CC1(C)NC(=O)N(CCSc2ccc(Cl)cc2)C1=O	93*	1	0.5	50*	0.1	.
Cc1noc(C(=O)N2CC3(C)CC2CC(C)(C)C3)c1Cl (stereo unspecified)	82*	5	0.7	35	0.2	-5
COc1ccc(CC(=O)NCC2(c3ccc(OC)c(OC)c3)CCOCC2)cc1	10	5	1	2	0.9	.
CC(=O)Nc1ccc(NC(=O)CN(c2ccccc2Cl)S(C)(=O)=O)cc1	14	-2	1	-2	0.9	-6
CCc1ccc2c(CN3CCc4ccccc43)cc(=O)oc2c1	94*	-1	0.6	44	0.1	15
COc1ccc(-n2c(COc3cccc4ccccc34)nnc2SCC(=O)NCc2ccco2)cc1	28	-22	0.4	55*	0.7	.
CCOc1ccc(C(=O)OCc2nnc(-c3cccs3)o2)cc1OC	68*	-5	0.2	80*	0.3	48
CCN(c1ccccc1)S(=O)(=O)c1ccc(OCC(=O)Nc2cc(C)on2)cc1	16	-2	0.3	67*	0.8	.
COc1ccccc1NC(=O)CN1CCN(CC(=O)Nc2cc(NC(C)=O)ccc2OC)CC1	41	-16	0.8	24	0.6	-1
Cc1nc(N2CCN(c3ccccc3)CC2)nc2c1C(=O)CC(C)C2 (stereo unspecified)	13	1	0.9	7	0.9	46
Cn1c(=O)oc2cc(S(=O)(=O)N3CCCC(C(=O)Nc4ccccn4)C3)ccc21 (stereo unspecified)	1	-5	1	-3	1	.
CCCCN(CCCC)c1cc(C)nc(-c2ccccc2O)n1	5	4	0.8	24	1	.
Cc1ccc(N2CCN(S(=O)(=O)N3CCCCCC3)CC2)cc1Cl	49	-3	0.6	37	0.5	.
COCC(=O)NC1CCN(C(=O)Nc2ccc(Br)cc2)CC1	-4	-2	1.1	-12	1	-35
N#CC1=C(N2CCCCC2)c2cc3c(n2C1=O)CCCC3	45	-1	0.5	46	0.5	.
Cc1cc(C)c2c(n1)sc1c(=O)[nH]c(SCc3ccccc3)nc12	6	-1	0.4	64*	0.9	.
CCN(CC)CCN(Cc1cc2cc3c(cc2[nH]c1=O)OCCO3)C(=O)NC1CCCCC1	-1	7	1.1	-7	1	9
COc1ccc(C(=O)COC(=O)[C@H](C)Nc2ccc(C(F)(F)F)cc2[N+](=O)[O-])c(OC)c1	1	-6	0.8	24	1	.
CCOc1ccc(S(=O)(=O)N2CCN(c3ccccc3)CC2)c2cccnc12	36	0	0.4	59*	0.6	9
CCOc1ccc(C(=O)OCn2nnc3ccccc3c2=O)cc1OC	5	-5	1.1	-5	0.9	6
Cc1ccc(C(=O)Nc2ccon2)cc1S(=O)(=O)N1CCCC1	58*	7	1	4	0.4	.
O=[N+]([O-])CC(=Nc1ccc(Cl)cc1)N/N=C\c1oc(O)c2ccccc12	-2	3	0.7	28	1	.
O=C(c1sc2ccccc2c1Cl)N(Cc1ccccc1)C1CCS(=O)(=O)C1 (stereo unspecified)	52*	-17	0.3	68*	0.5	.
Clc1ccc(-n2nnnc2Sc2ncnc3sccc23)cc1	.	.	.	.	.	1
Cc1cc(C)c(S(=O)(=O)NCCn2ccc3ccccc32)c(C)c1	49	3	0.1	87*	0.5	.
Cn1nnnc1SCCNCC#Cc1ccccc1	85*	1	0.7	26	0.1	-6
